According to ChEMBL document CHEMBL1687802, “An RpoB mutation confers dual heteroresistance to daptomycin and vancomycin in Staphylococcus aureus” (2010):
In brackets after ≈: the same amount, converted by molar mass.

What was measured:
Staphylococcus aureus [1] = experiment: Antimicrobial activity against methicillin-resistant Staphylococcus aureus N315deltaIP harboring hypothetical protein SA1826 14E mutant gene after 24 hrs by Etest method; format: functional
Outline: (§1)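 Etest MICs (daptomycin, vancomycin, oxacillin, rifampin) on Mueller-Hinton agar, with the daptomycin medium supplemented with 50 mg/liter Ca2+. Plates were swabbed from a 0.5 McFarland suspension, strips were applied 10 min later, and plates were read after 24 h at 37°C. Strains were pKOR1 allelic-replacement mutants or revertants of N315ΔIP (mecI-inactivated, beta-lactamase plasmid cured) or 10*3d1, grown in BHI broth at 37°C.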

Staphylococcus aureus [2] = experiment: Antimicrobial activity against vancomycin-intermediate Staphylococcus aureus MI by Etest method; format: functional
Staphylococcus aureus [3] = experiment: Antimicrobial activity against vancomycin-intermediate Staphylococcus aureus MI-PR selected at 4 mg/L of vancomycin by Etest method; format: functional
Staphylococcus aureus [4] = experiment: Antimicrobial activity against methicillin-resistant Staphylococcus aureus N315deltaIP harboring rpoB 621A mutant after 24 hrs by Etest method
Staphylococcus aureus [5] = experiment: Antimicrobial activity against vancomycin-intermediate Staphylococcus aureus MU50-PR selected at 4 mg/L of vancomycin by Etest method; format: functional
Staphylococcus aureus [6] = experiment: Antimicrobial activity against methicillin-resistant Staphylococcus aureus 10*3d1 harboring hypothetical protein SA1826 14A mutant and rpoB 621A mutant after 24 hrs by Etest method; format: functional; details: 10*3d1, 24 h; outline: as §1
Staphylococcus aureus [7] = experiment: Antimicrobial activity against methicillin-resistant Staphylococcus aureus N315deltaIP harboring rpoB A621E mutant gene after 24 hrs by Etest method; format: functional; outline: as §1
Staphylococcus aureus [8] = experiment: Antimicrobial activity against methicillin-resistant Staphylococcus aureus N315deltaIP harboring hypothetical protein SA1826 14A mutant after 24 hrs by Etest method; format: functional; outline: as §1
Staphylococcus aureus [9] = experiment: Antimicrobial activity against vancomycin-intermediate Staphylococcus aureus MU50 by Etest method; format: functional
Staphylococcus aureus [10] = experiment: Antimicrobial activity against methicillin-resistant Staphylococcus aureus N315deltaIP after 24 hrs by Etest method; format: functional; outline: as §1
Staphylococcus aureus [11] = experiment: Antimicrobial activity against methicillin-resistant Staphylococcus aureus 10*3d1 harboring hypothetical protein SA1826 14E mutant gene after 24 hrs by Etest method; format: functional; details: 10*3d1, 24 h; outline: as §1
Staphylococcus aureus [12] = experiment: Antimicrobial activity against vancomycin-susceptible Staphylococcus aureus MI-P84 by Etest method
Staphylococcus aureus [13] = experiment: Antimicrobial activity against methicillin-resistant Staphylococcus aureus 10*3d1 harboring rpoB 621E mutation after 24 hrs by Etest method; details: 10*3d1, 24 h
Staphylococcus aureus [14] = experiment: Antimicrobial activity against methicillin-resistant Staphylococcus aureus 10*3d1 harboring hypothetical protein SA1826 14A(-) and rpoB 621E mutant gene after 24 hrs by Etest method; format: functional; details: 10*3d1, 24 h; outline: as §1
Staphylococcus aureus [15] = experiment: Antimicrobial activity against vancomycin-susceptible Staphylococcus aureus MU50-P35 by Etest method
Staphylococcus aureus [16] = experiment: Antimicrobial activity against methicillin-resistant Staphylococcus aureus 10*3d1 harboring hypothetical protein SA1826 14A mutant gene after 24 hrs by Etest method; format: functional; details: 10*3d1, 24 h; outline: as §1
Staphylococcus aureus [17] = experiment: Antimicrobial activity against vancomycin-intermediate Staphylococcus aureus MU50-PR selected at 4 mg/L of compound by Etest method
Staphylococcus aureus [18] = experiment: Antimicrobial activity against vancomycin-intermediate Staphylococcus aureus MU50-P35 selected at 4 mg/L of compound by Etest method
Staphylococcus aureus [19] = experiment: Antimicrobial activity against vancomycin-intermediate Staphylococcus aureus MI-PR selected at 4 mg/L of compound by Etest method
Staphylococcus aureus [20] = experiment: Antimicrobial activity against vancomycin-intermediate Staphylococcus aureus MI-P84 selected at 4 mg/L of compound by Etest method

CCCCCCCCCC(=O)N[C@@H](Cc1c[nH]c2ccccc12)C(=O)N[C@H](CC(N)=O)C(=O)N[C@@H](CC(=O)O)C(=O)N[C@@H]1C(=O)NCC(=O)N[C@@H](CCCN)C(=O)N[C@@H](CC(=O)O)C(=O)N[C@H](C)C(=O)N[C@@H](CC(=O)O)C(=O)NCC(=O)N[C@H](CO)C(=O)N[C@@H]([C@H](C)CC(=O)O)C(=O)N[C@@H](CC(=O)c2ccccc2N)C(=O)O[C@@H]1C
MIC (Staphylococcus aureus [1]): 0.25 mg/L (≈ 0.154 µM) | MIC (Staphylococcus aureus [2]): 2 mg/L (≈ 1.23 µM) | MIC (Staphylococcus aureus [3]): 2 mg/L (≈ 1.23 µM) | MIC (Staphylococcus aureus [4]): 0.25 mg/L (≈ 0.154 µM) | MIC (Staphylococcus aureus [5]): 2 mg/L (≈ 1.23 µM) | MIC (Staphylococcus aureus [6]): 0.25 mg/L (≈ 0.154 µM) | MIC (Staphylococcus aureus [7]): 1.5 mg/L (≈ 0.926 µM) | MIC (Staphylococcus aureus [8]): 0.25 mg/L (≈ 0.154 µM) | MIC (Staphylococcus aureus [9]): 2 mg/L (≈ 1.23 µM) | MIC (Staphylococcus aureus [10]): 0.38 mg/L (≈ 0.234 µM) | MIC (Staphylococcus aureus [11]): 1.5 mg/L (≈ 0.926 µM) | MIC (Staphylococcus aureus [12]): 0.5 mg/L (≈ 0.309 µM) | MIC (Staphylococcus aureus [13]): 2 mg/L (≈ 1.23 µM) | MIC (Staphylococcus aureus [14]): 1.5 mg/L (≈ 0.926 µM) | MIC (Staphylococcus aureus [15]): 0.5 mg/L (≈ 0.309 µM) | MIC (Staphylococcus aureus [16]): 1.5 mg/L (≈ 0.926 µM)

Cc1onc(-c2ccccc2)c1C(=O)N[C@@H]1C(=O)N2[C@@H]1SC(C)(C)[C@@H]2C(=O)O [OXACILLIN]
MIC (Staphylococcus aureus [1]): > 256 mg/L | MIC (Staphylococcus aureus [4]): > 256 mg/L | MIC (Staphylococcus aureus [6]): > 256 mg/L | MIC (Staphylococcus aureus [7]): > 256 mg/L | MIC (Staphylococcus aureus [8]): > 256 mg/L | MIC (Staphylococcus aureus [10]): 48 mg/L (≈ 120 µM) | MIC (Staphylococcus aureus [11]): > 256 mg/L | MIC (Staphylococcus aureus [13]): > 256 mg/L | MIC (Staphylococcus aureus [14]): > 256 mg/L | MIC (Staphylococcus aureus [16]): > 256 mg/L

CO[C@H]1/C=C/O[C@@]2(C)Oc3c(C)c(O)c4c(O)c(c(/C=N/N5CCN(C)CC5)c(O)c4c3C2=O)NC(=O)/C(C)=C\C=C\[C@H](C)[C@H](O)[C@@H](C)[C@@H](O)[C@@H](C)[C@H](OC(C)=O)[C@@H]1C [RIFAMPIN]
MIC (Staphylococcus aureus [1]): 0.006 mg/L (≈ 0.00729 µM) | MIC (Staphylococcus aureus [4]): 0.006 mg/L (≈ 0.00729 µM) | MIC (Staphylococcus aureus [6]): 0.006 mg/L (≈ 0.00729 µM) | MIC (Staphylococcus aureus [7]): 0.006 mg/L (≈ 0.00729 µM) | MIC (Staphylococcus aureus [8]): 0.006 mg/L (≈ 0.00729 µM) | MIC (Staphylococcus aureus [10]): 0.006 mg/L (≈ 0.00729 µM) | MIC (Staphylococcus aureus [11]): 0.006 mg/L (≈ 0.00729 µM) | MIC (Staphylococcus aureus [13]): 0.006 mg/L (≈ 0.00729 µM) | MIC (Staphylococcus aureus [14]): 0.006 mg/L (≈ 0.00729 µM) | MIC (Staphylococcus aureus [16]): 0.006 mg/L (≈ 0.00729 µM)

CN[C@H](CC(C)C)C(=O)N[C@H]1C(=O)N[C@@H](CC(N)=O)C(=O)N[C@H]2C(=O)N[C@H]3C(=O)N[C@H](C(=O)N[C@H](C(=O)O)c4cc(O)cc(O)c4-c4cc3ccc4O)[C@H](O)c3ccc(c(Cl)c3)Oc3cc2cc(c3O[C@@H]2O[C@H](CO)[C@@H](O)[C@H](O)[C@H]2O[C@H]2C[C@](C)(N)[C@H](O)[C@H](C)O2)Oc2ccc(cc2Cl)[C@H]1O [VANCOMYCIN]
MIC (Staphylococcus aureus [1]): 0.5 mg/L (≈ 0.345 µM) | MIC (Staphylococcus aureus [2]): 7 mg/L (≈ 4.83 µM) | MIC (Staphylococcus aureus [17]): 6 mg/L (≈ 4.14 µM) | MIC (Staphylococcus aureus [18]): 2 mg/L (≈ 1.38 µM) | MIC (Staphylococcus aureus [4]): 0.25 mg/L (≈ 0.173 µM) | MIC (Staphylococcus aureus [6]): 0.75 mg/L (≈ 0.518 µM) | MIC (Staphylococcus aureus [7]): 3 mg/L (≈ 2.07 µM) | MIC (Staphylococcus aureus [8]): 0.5 mg/L (≈ 0.345 µM) | MIC (Staphylococcus aureus [19]): 6 mg/L (≈ 4.14 µM) | MIC (Staphylococcus aureus [9]): 6 mg/L (≈ 4.14 µM) | MIC (Staphylococcus aureus [10]): 0.5 mg/L (≈ 0.345 µM) | MIC (Staphylococcus aureus [11]): 3 mg/L (≈ 2.07 µM) | MIC (Staphylococcus aureus [13]): 3 mg/L (≈ 2.07 µM) | MIC (Staphylococcus aureus [14]): 3 mg/L (≈ 2.07 µM) | MIC (Staphylococcus aureus [20]): 1 mg/L (≈ 0.69 µM) | MIC (Staphylococcus aureus [16]): 3 mg/L (≈ 2.07 µM)
